Paper PMC2916699 (Journal of molecular biology, 2009)
Where a SMILES comes first, the peptide text is derived from it. The star is where a group is joined. Dansyl = CN(C)c1cccc2c(S(=O)(=O)*)cccc12

The molecules below were run against T1, protein farnesyltransferase (FTase) (Rattus norvegicus, UniProt Q02293+Q04631) (assay: Steady state continuous dansyl fluorescence assay, kcat/Km peptide). Conditions: initial library, multiple-turnover substrates; 10 μM FPP, 0.4–10 μM dansylated peptide, 25–300 nM FTase, 50 mM HEPPSO pH 7.8, 5 mM TCEP, 5 mM MgCl2, 10 μM ZnCl, 25 °C.
Assay type: biochemical
Summary of the method: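 Dansyl-TKCxxx peptides (0.4–10 μM) with saturating FPP 10 μM, 50 mM HEPPSO pH 7.8, 5 mM TCEP, 5 mM MgCl2, 10 μM ZnCl, 25 °C. FTase (25–300 nM) started the reaction. Dansyl fluorescence (ex 340, em 520 nm) followed to endpoint (~2–6 h). Rates converted to product using endpoint fluorescence. kcat/Km from linear or Michaelis–Menten fit of V/[E] versus peptide.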
In the case of CGIA, the kcat/Km is reported as 160 ± 50 M⁻¹ s⁻¹.
Work on CGLF yielded a kcat/Km of 450 ± 60 M⁻¹ s⁻¹.
CGLY was tested, and the kcat/Km was 1000 ± 100 M⁻¹ s⁻¹.
For CLML, the kcat/Km was 150 ± 20 M⁻¹ s⁻¹.
CNLM was tested, and the kcat/Km was 1000 ± 300 M⁻¹ s⁻¹.
CQTA gave a kcat/Km of 530 ± 20 M⁻¹ s⁻¹.
Work on CSVQ yielded a kcat/Km of 1200 ± 400 M⁻¹ s⁻¹.
For CTVF, the kcat/Km was 1300 ± 100 M⁻¹ s⁻¹.
Work on CVLQ yielded a kcat/Km of 780 ± 30 M⁻¹ s⁻¹.
Molecule CVQM has a kcat/Km of 270 ± 30 M⁻¹ s⁻¹.

Same assay, conditions: targeted library, multiple-turnover substrates; dansyl fluorescence, 25 °C
In the case of CALQ, the “kcat/KM^peptide” value is reported as 12000 ± 2000 M⁻¹ s⁻¹.
With CALV the “kcat/KM^peptide” value was 100 ± 20 M⁻¹ s⁻¹.
In the case of CDVK, the “kcat/KM^peptide” value is reported as 3600 ± 800 M⁻¹ s⁻¹.
In the case of CEIQ, the “kcat/KM^peptide” value is reported as 3100 ± 600 M⁻¹ s⁻¹.
For CFPS, the “kcat/KM^peptide” value was 4700 ± 500 M⁻¹ s⁻¹.
In the case of CFTN, the “kcat/KM^peptide” value is reported as 970 ± 70 M⁻¹ s⁻¹.
For CFVN, the “kcat/KM^peptide” value was 2100 ± 700 M⁻¹ s⁻¹.
In the case of CGVV, the “kcat/KM^peptide” value is reported as 90 ± 30 M⁻¹ s⁻¹.
CHIM was tested, and the “kcat/KM^peptide” value was 3300 ± 400 M⁻¹ s⁻¹.
CHIQ was tested, and the “kcat/KM^peptide” value was 2200 ± 600 M⁻¹ s⁻¹.
CHLM was tested, and the “kcat/KM^peptide” value was 2000 ± 300 M⁻¹ s⁻¹.
With CHLS the “kcat/KM^peptide” value was 460 ± 20 M⁻¹ s⁻¹.
CHVM was tested, and the “kcat/KM^peptide” value was 10000 ± 8000 M⁻¹ s⁻¹.
For CHVQ, the “kcat/KM^peptide” value was 4500 ± 800 M⁻¹ s⁻¹.
With CKIV the “kcat/KM^peptide” value was 870 ± 70 M⁻¹ s⁻¹.
CLLV was tested, and the “kcat/KM^peptide” value was 100 ± 60 M⁻¹ s⁻¹.
With CNLK the “kcat/KM^peptide” value was 6300 ± 1600 M⁻¹ s⁻¹.
CSLA was tested, and the “kcat/KM^peptide” value was 2500 ± 300 M⁻¹ s⁻¹.
CSLH was tested, and the “kcat/KM^peptide” value was 210 ± 10 M⁻¹ s⁻¹.
CTIV was tested, and the “kcat/KM^peptide” value was 7200 ± 800 M⁻¹ s⁻¹.
With CTVS the “kcat/KM^peptide” value was 5800 ± 1200 M⁻¹ s⁻¹.
In the case of CVHF, the “kcat/KM^peptide” value is reported as 460 ± 40 M⁻¹ s⁻¹.
With CYIS the “kcat/KM^peptide” value was 12000 ± 5000 M⁻¹ s⁻¹.
For CYLA, the “kcat/KM^peptide” value was 4700 ± 300 M⁻¹ s⁻¹.

What follows are molecules tested against T1, protein farnesyltransferase (FTase) (assay: not given). Conditions: single-turnover only (STO) peptides, initial library; 0.4–0.8 μM FTase, 50–100 μM dansylated peptide, 0.1–0.2 μM FPP, 50 mM HEPPSO pH 7.8, 5 mM MgCl2, 2 mM TCEP, 25 °C.
Assay type: biochemical
Summary of the method: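 Stopped-flow, pre-mix levels: FTase (0.8–1.6 μM) with FPP (0.2–0.4 μM) in HEPPSO pH 7.8, MgCl2, TCEP, plus a phosphate mop (PNPase 0.5 units mL−1, 15 mM 7-methylguanosine). This is mixed 1:1 with dansylated peptide (100 or 200 μM) containing MDCC-labelled A197C PBP (5–10 μM), inorganic pyrophosphatase and the mop. Emission is followed at 450 nm, and a single-exponential fit gives kfarn.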
CAKS was tested, and the kfarn was 2.3 ± 0.2 s⁻¹.
Molecule CAVL has a kfarn of 0.91 ± 0.09 s⁻¹.
With CPLG the kfarn was 0.019 ± 0.001 s⁻¹.
Molecule CSEA has a kfarn of 0.020 ± 0.002 s⁻¹.
For CVLL, the kfarn was 0.83 ± 0.08 s⁻¹.
With CVSS the kfarn was 0.097 ± 0.009 s⁻¹.
With TKCYSN the kfarn was 0.0025 ± 0.0002 s⁻¹.

Same assay, conditions: single-turnover only (STO) peptides, initial library; 0.4–0.8 μM FTase, 50–100 μM dansylated peptide, 0.1–0.2 μM FPP, 50 mM HEPPSO pH 7.8, 5 mM MgCl2, 2 mM TCEP, 25 °C; listed as TKCYSN
TKCYSN showed a kfarn of 0.0025 s⁻¹.

Each molecule was assayed against FTase·I2 complex (Rattus norvegicus, UniProt Q02293+Q04631) (assay: Peptide binding affinity by fluorescence anisotropy). Conditions: not given.
Molecule `CC[C@H](C)[C@H](NC(=O)[C@H](CS)NC(=O)[C@H](CCCCN)NC(=O)[C@@H](NS(=O)(=O)c1cccc2c(N(C)C)cccc12)[C@@H](C)O)C(=O)N[C@H](C(=O)N[C@@H](C)C(=O)O)C(C)C` [CIVA] (Dansyl-TKCIVA-OH) has a Kd of 5 ± 2 nM.
With `CC[C@H](C)[C@H](NC(=O)[C@H](CO)NC(=O)[C@H](CS)NC(=O)[C@H](CCCCN)NC(=O)[C@@H](NS(=O)(=O)c1cccc2c(N(C)C)cccc12)[C@@H](C)O)C(=O)N[C@@H](CCSC)C(=O)O` [CSIM] (Dansyl-TKCSIM-OH) the Kd was 6 ± 2 nM.
